Measurements from different studies.
HTR2A: 5-hydroxytryptamine receptor 2A (HTR2A, Homo sapiens, UniProt P28223)
SIGMAR1: Sigma non-opioid intracellular receptor 1 (SIGMAR1, Homo sapiens, UniProt Q99720)
PPO3: PPO3 (Agaricus bisporus, UniProt C7FF04)
HRH4: Histamine H4 receptor (HRH4, Homo sapiens, UniProt Q9H3N8)
OPRK1: Kappa-type opioid receptor (OPRK1, Homo sapiens, UniProt P41145)
SPHK1: Sphingosine kinase 1 (SPHK1, Homo sapiens, UniProt Q9NYA1)
SLC10A1: Hepatic sodium/bile acid cotransporter (SLC10A1, Homo sapiens, UniProt Q14973)

Structure (SMILES)	target	effect on	action	method	notes	Ki
Cc1nc2n(c(=O)c1CCN1CCCCC1)CCCC2	HTR2A	ligand displacement	–	radioligand	cell membranes	~5 µM
CCCn1nc(C(=O)N(C)C)c2c1CCC(NCc1ccc(OC)cc1OC)C2 (stereo not shown)	SIGMAR1	ligand displacement	–	radioligand	–	> 10 µM
Cc1ccc(C(C)C)cc1NC(=O)COC(=O)/C=C/c1ccccc1	PPO3	enzyme activity	inhibitor	–	–	0.84 µM
CCCCN1CCC(COC(=O)c2ccc(N)c(OCF)c2)CC1	HRH4	cell-free assay	–	radioligand	–	> 10 µM
Cc1cccc(CN2CCCC(C(=O)NCCc3cccnc3)CC2)n1 (stereo not shown)	OPRK1	cell-free assay	–	–	–	> 10 µM
CNC(=O)[C@@]12C[C@@H]1[C@@H](n1cnc3c(NC)nc(C#Cc4ccccc4Cl)nc31)[C@H](O)[C@@H]2O	OPRK1	cell-free assay	–	–	–	> 10 µM
CCCc1ccc(CCc2ccc(-c3noc([C@@H]4CCCN4C(=N)N)n3)cc2C(F)(F)F)cc1	SPHK1	enzyme activity	inhibitor	–	–	17 µM
COc1ccccc1N1CCN(CCCCNC(=O)c2cc3cc(OCCOCCOCCF)ccc3[nH]2)CC1	SIGMAR1	cell-free assay	–	–	–	> 10 µM
CCCn1nc(C(=O)N2CCCCC2)c2c1CCC(N1CCC(c3ccncc3)CC1)C2 (stereo not shown)	SIGMAR1	ligand displacement	–	radioligand	–	> 10 µM
CC[C@H](C)[C@H](NC(=O)[C@H](CCC(=O)O)NC(=O)[C@H](CC(=O)O)NC(=O)CNC(=O)[C@H](CC(C)C)NC(=O)[C@H](CCCNC(=N)N)NC(=O)[C@H](CCC(N)=O)NC(=O)[C@H](CC(C)C)NC(=O)[C@H](CO)NC(=O)[C@H](CCC(N)=O)NC(=O)[C@@H](NC(=O)[C@H](CC(C)C)NC(=O)[C@H](Cc1c[nH]c2ccccc12)NC(=O)[C@@H](NC(=O)[C@H](CCC(=O)O)NC(=O)[C@@H]1CCCN1C(=O)[C@H](CCCNC(=N)N)NC(C)=O)[C@@H](C)CC)[C@@H](C)O)C(=O)N[C@@H](CC(N)=O)C(=O)N[C@@H](C)C(=O)N[C@@H](Cc1ccc(O)cc1)C(=O)N[C@@H](Cc1ccc(O)cc1)C(=O)N[C@@H](C)C(=O)N[C@@H](CCCNC(=N)N)C(N)=O	Bcl-2-like protein 1 (BCL2L1, Homo sapiens, UniProt Q07817)	ligand displacement	–	FP	–	~2.1 µM
Nc1nc(N)c(N=Nc2ccccc2[N+](=O)[O-])c(N)n1	PPO3	enzyme activity	inhibitor	–	–	5.66 µM
CNc1nc(C#Cc2ccc(Cl)s2)nc2c1ncn2[C@@H]1O[C@H](C(=O)OC)[C@@H](O)[C@H]1O	OPRK1	cell-free assay	–	–	–	> 10 µM
Nc1nc(N)c(N=Nc2ccccc2[N+](=O)[O-])c(Cl)n1	PPO3	enzyme activity	inhibitor	–	–	3.6 µM
Cc1nc2n(c(=O)c1CCNCCc1c[nH]c3cc(F)ccc13)CCCC2	HTR2A	ligand displacement	–	radioligand	cell membranes	1.95 µM
CNC(=O)[C@@]12C[C@@H]1[C@@H](n1cnc3c(NC)nc(C#Cc4ccc(Cl)s4)nc31)[C@H](O)[C@@H]2O	OPRK1	cell-free assay	–	–	–	> 10 µM
CCCn1nc(C(=O)N2CCCCC2)c2c1CCC(NCCCNC)C2 (stereo not shown)	SIGMAR1	ligand displacement	–	radioligand	–	> 10 µM
CC(C)C(=O)Nc1ccc([N+](=O)[O-])c(C(F)(F)F)c1	SLC10A1	transporter uptake	inhibitor	–	–	113 µM
O=C1NC(c2ccccc2)(c2ccccc2)C(=O)N1CCCN1CCCCC1	HRH4	ligand displacement	–	radioligand	cell membranes	> 10 µM
CCOC(=O)[C@@]12C[C@@H]1[C@@H](n1cnc3c(NC)nc(C#Cc4ccc(Cl)s4)cc31)[C@H](O)[C@@H]2O	OPRK1	cell-free assay	–	–	–	> 10 µM
CCNC(=O)[C@H]1O[C@@H](n2cnc3c(N)nc(NN=CC4CCC=CO4)nc32)[C@H](O)[C@@H]1O (stereo partly shown)	Adenosine receptor A2a (ADORA2A, Homo sapiens, UniProt P29274)	ligand displacement	–	radioligand	–	0.00664 µM

Structure (SMILES)	target	effect on	action	method	notes	Ki
CCCn1nc(C(=O)N2CCCCC2)c2c1CCC(NCC1CCOCC1)C2 (stereo not shown)	SIGMAR1	ligand displacement	–	radioligand	–	> 10 µM
COc1cc2c(cc1OC)CN(CCCCn1ccc3c(OC)cccc31)C2	SIGMAR1	ligand displacement	–	radioligand	cell membranes	0.149 µM
Cc1ccc(N=Nc2c(N)nc(N)nc2Cl)cc1	PPO3	enzyme activity	inhibitor	–	–	5.87 µM
CCCn1nc(C(=O)N2CCCCC2)c2c1CCC(N(C)Cc1ccc(F)cc1)C2 (stereo not shown)	SIGMAR1	ligand displacement	–	radioligand	–	> 10 µM
CCOC(=O)[C@H](CCSC)NC(=O)c1ccc(C2CC2)c(Cc2ccc(F)cc2)n1	Cannabinoid receptor 1 (CNR1, Homo sapiens, UniProt P21554)	ligand displacement	–	radioligand	cell membranes	0.07 µM
OCCCN1CC[C@@H]2C[C@H]1c1cc(-c3ccc(C(F)(F)F)cc3)ccc12	HRH4	ligand displacement	–	radioligand	–	5.51 µM
[H]/N=C(\N)N1CCC[C@H]1c1nc(-c2ccc(OCC=Cc3ccc(C(F)(F)F)cc3)c(C(F)(F)F)c2)no1	SPHK1	enzyme activity	inhibitor	–	–	12 µM
CNc1nc(C#Cc2ccccc2)nc2c1ncn2[C@H]1[C@H](O)[C@H](O)[C@@H]2C[C@@H]21	OPRK1	cell-free assay	–	–	–	> 10 µM
COc1ccc2c(ccn2CCCCN2CCc3cc(OC)c(OC)cc3C2)c1	SIGMAR1	ligand displacement	–	radioligand	cell membranes	0.45 µM
CNc1nc(C#Cc2ccc(Cl)s2)nc2c1ncn2[C@H]1[C@H](O)[C@H](O)[C@]2(C(=O)OC(C)C)C[C@H]12	OPRK1	cell-free assay	–	–	–	> 10 µM
Nc1nc(N)c(N=Nc2ccc([N+](=O)[O-])cc2)c(N)n1	PPO3	enzyme activity	inhibitor	–	–	4.62 µM
CNC(=O)[C@@]12C[C@@H]1[C@@H](n1cnc3c(NCc4cccc(Cl)c4)nc(C#Cc4ccccc4Cl)nc31)[C@H](O)[C@@H]2O	OPRK1	cell-free assay	–	–	–	> 10 µM
CCCn1nc(C(=O)N2CCCCC2)c2c1CCC(N1CCc3ccccc3C1)C2 (stereo not shown)	SIGMAR1	ligand displacement	–	radioligand	–	> 10 µM
CCNc1nc(C#Cc2ccccc2)nc2c1ncn2[C@H]1[C@H](O)[C@H](O)[C@@H]2C[C@@H]21	OPRK1	cell-free assay	–	–	–	> 10 µM
COc1ccc(N=Nc2c(N)nc(N)nc2Cl)cc1	PPO3	enzyme activity	inhibitor	–	–	7.05 µM
CS(=O)(=O)CCNCc1ccc(-c2ccc3ncnc(Nc4ccc(OCc5cccc(F)c5)c(Cl)c4)c3c2)o1	SLC10A1	transporter uptake	inhibitor	–	–	285 µM
C[C@@H]1Cc2ccccc2N1C(=O)NCCCCN(C)[C@@H]1Cc2cccc3[nH]c(=O)n(c23)C1	HTR2A	ligand displacement	–	radioligand	–	2.71 µM
CCCn1nc(C(=O)N2CCCCC2)c2c1CCC(NCc1ccc(S(N)(=O)=O)cc1)C2 (stereo not shown)	SIGMAR1	ligand displacement	–	radioligand	–	> 10 µM
Cc1nc2n(c(=O)c1CCNCCc1c[nH]c3ccccc13)CCCC2	HTR2A	ligand displacement	–	radioligand	cell membranes	> 10 µM
CCc1cc(Cl)c(OC)c(C(=O)NC[C@@H]2CCCN2CC)c1O	Vesicular acetylcholine transporter (SLC18A3, Homo sapiens, UniProt Q16572)	ligand displacement	–	radioligand	–	> 1 µM
